Experimental data from ChEMBL document CHEMBL1145831 (J Med Chem, 2003).

What was measured:
[1] = tested on: Mus musculus; experiment: Ratio of the median tumor weight in the treatment group over the median tumor weight in the control group on a schedule of 1-6 days and at a total dose of 72 mg/kg; type: functional
Procedure, shortened: (§1)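 Panc-03 murine pancreatic adenocarcinoma in mice, with injectable solutions prepared in water from stock and given within 20 min; chlorohydrins were acidified with 0.05% citric acid. %T/C is median tumor weight of the treated group over that of the control group × 100, calculated when control median tumor weight reaches 1 g. T/C ≤ 42% is taken as significant activity.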

[2] = tested on: Mus musculus; experiment: In vivo antitumor activity against murine pancreatic adenocarcinoma and measured as number of deaths on a schedule of 1-6 days and at a total dose of 162 mg/kg; type: ADME, organism-based; set-up: dose 162 mg/kg
Procedure, shortened: (§2)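 Mice bearing drug-sensitive murine pancreatic adenocarcinoma Panc-03 were dosed on the listed days at the listed total doses. Dosing solutions were made in water from stock solutions and injected within 20 min. Chlorohydrin solutions were acidified with 0.05% citric acid. Tolerance was recorded as body weight loss and number of deaths.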

[3] = tested on: Mus musculus; experiment: In vivo antitumor activity against murine pancreatic adenocarcinoma and measured as % weight loss on a schedule of 1-6 days and at a total dose of 72 mg/kg; type: functional; procedure, shortened: as §2
[4] = tested on: Mus musculus; experiment: In vivo antitumor activity against murine pancreatic adenocarcinoma and measured as number of deaths on a schedule of 1-6 days and at a total dose of 72 mg/kg; type: ADME, organism-based; set-up: dose 72 mg/kg; procedure, shortened: as §2
[5] = tested on: CCRF-CEM; experiment: In vitro growth inhibitory activity in the human CCRF-CEM leukemia cell line.; type: functional, cell-based
Procedure, shortened: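 CCRF-CEM human leukemia cells in log phase, 4.8 × 10⁴ cells per 2 mL well. Medium was RPMI-1640 with 10% dialyzed FBS and 25 mM HEPES. Compounds were serially diluted 1:3 in DMSO and added to duplicate wells, with DMSO-only controls, at 0.5% final DMSO. Cells were exposed 72 h at 37 °C in humidified 5% CO₂, then counted. IC50 in nM.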

[6] = tested on: Mus musculus; experiment: Ratio of the median tumor weight in the treatment group over the median tumor weight in the control group on a schedule of 1-6 days and at a total dose of 162 mg/kg; type: functional; procedure, shortened: as §1
[7] = tested on: Mus musculus; experiment: In vivo antitumor activity against murine pancreatic adenocarcinoma and measured as % weight loss on a schedule of 1-6 days and at a total dose of 162 mg/kg; type: functional; procedure, shortened: as §2
[8] = tested on: Mus musculus; experiment: Ratio of the median tumor weight in the treatment group over the median tumor weight in the control group on a schedule of 5-10 day and at a total dose of 270 mg/kg; type: functional
Procedure, shortened: (§3)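 Murine pancreatic adenocarcinoma Panc-03 tumors in mice. T/C is the median tumor weight of the treated group over that of controls, ×100, taken when control median tumor weight reaches 1 g. T/C ≤42% counts as significant antitumor activity. Dosing solutions were prepared aqueous from stock solutions and injected within 20 min.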

[9] = tested on: Mus musculus; experiment: In vivo antitumor activity against murine pancreatic adenocarcinoma and measured as % weight loss on a schedule of 5-10 day and at a total dose of 210 mg/kg; type: functional; procedure, shortened: as §2
[10] = tested on: Mus musculus; experiment: Ratio of the median tumor weight in the treatment group over the median tumor weight in the control group on a schedule of 5-10 day and at a total dose of 210 mg/kg; type: functional; procedure, shortened: as §1
[11] = tested on: Mus musculus; experiment: In vivo antitumor activity against murine pancreatic adenocarcinoma and measured as number of deaths on a schedule of 5-10 day and at a total dose of 402 mg/kg; type: ADME, organism-based; set-up: dose 402 mg/kg; procedure, shortened: as §2
[12] = tested on: Mus musculus; experiment: Ratio of the median tumor weight in the treatment group over the median tumor weight in the control group on a schedule of 5-10 day and at a total dose of 402 mg/kg; type: functional; procedure, shortened: as §3
[13] = tested on: Mus musculus; experiment: In vivo antitumor activity against murine pancreatic adenocarcinoma and measured as % weight loss on a schedule of 5-10 day and at a total dose of 402 mg/kg; type: functional; procedure, shortened: as §2
[14] = tested on: Mus musculus; experiment: In vivo antitumor activity against murine pancreatic adenocarcinoma and measured as number of deaths on a schedule of 5-10 day and at a total dose of 210 mg/kg; type: ADME, organism-based; set-up: dose 210 mg/kg; procedure, shortened: as §2
[15] = tested on: Mus musculus; experiment: In vivo antitumor activity against murine pancreatic adenocarcinoma and measured as number of deaths on a schedule of 5-10 day and at a total dose of 270 mg/kg; type: ADME, organism-based; set-up: dose 270 mg/kg; procedure, shortened: as §2
[16] = tested on: Mus musculus; experiment: In vivo antitumor activity against murine pancreatic adenocarcinoma and measured as % weight loss on a schedule of 5-10 day and at a total dose of 270 mg/kg; type: functional; procedure, shortened: as §2
[17] = tested on: Mus musculus; experiment: Ratio of the median tumor weight in the treatment group over the median tumor weight in the control group on a schedule of 3,5,7 days and at a total dose of 36 mg/kg; type: functional
Procedure, shortened: (§4)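 Mice bearing the drug-sensitive murine pancreatic adenocarcinoma Panc-03. Dosing solutions were made in water from stock solutions and injected within 20 min of preparation; chlorohydrins were acidified with 0.05% citric acid. T/C (%) = median tumor weight of the treated group ÷ median tumor weight of controls × 100, calculated when control median tumor weight reached 1 g.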

[18] = tested on: Mus musculus; experiment: In vivo antitumor activity against murine pancreatic adenocarcinoma and measured as number of deaths on a schedule of 3,5,7 days and at a total dose of 18 mg/kg; type: ADME, organism-based; set-up: dose 18 mg/kg; settings: 168 h; procedure, shortened: as §2
[19] = tested on: Mus musculus; experiment: In vivo antitumor activity against murine pancreatic adenocarcinoma and measured as % weight loss 3,5,7 days and at a total dose of 9 mg/kg; type: functional
Procedure, shortened: (§5)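 Body weight loss was tracked in mice implanted with the Panc-03 murine pancreatic adenocarcinoma. Injections were given within 20 min of aqueous preparation from stock solutions, with chlorohydrins acidified using 0.05% citric acid.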

[20] = tested on: Mus musculus; experiment: Ratio of the median tumor weight in the treatment group over the median tumor weight in the control group on a schedule of 3,5,7 days and at a total dose of 18 mg/kg; type: functional; procedure, shortened: as §4
[21] = tested on: Mus musculus; experiment: In vivo antitumor activity against murine pancreatic adenocarcinoma and measured as % weight loss on a schedule of 3,5,7 days and at a total dose of 18 mg/kg; type: functional; procedure, shortened: as §5
[22] = tested on: Mus musculus; experiment: Ratio of the median tumor weight in the treatment group over the median tumor weight in the control group on a schedule of 3,5,7 days and at a total dose of 9 mg/kg; type: functional; procedure, shortened: as §4
[23] = tested on: Mus musculus; experiment: In vivo antitumor activity against murine pancreatic adenocarcinoma and measured as % weight loss on a schedule of 3,5,7 days and at a total dose of 36 mg/kg; type: functional; procedure, shortened: as §5
[24] = tested on: Mus musculus; experiment: In vivo antitumor activity against murine pancreatic adenocarcinoma and measured as number of deaths on a schedule of 3,5,7 days and at a total dose of 9 mg/kg; type: ADME, organism-based; set-up: dose 9 mg/kg; settings: 168 h; procedure, shortened: as §2
[25] = tested on: Mus musculus; experiment: In vivo antitumor activity against murine pancreatic adenocarcinoma and measured as number of deaths on a schedule of 3,5,7 days and at a total dose of 36 mg/kg; type: ADME, organism-based; set-up: dose 36 mg/kg; settings: 168 h; procedure, shortened: as §2
[26] = tested on: Mus musculus; experiment: In vivo antitumor activity against murine pancreatic adenocarcinoma and measured as number of deaths on a schedule of 3,5 days and at a total dose of 1 mg/kg; type: ADME, organism-based; set-up: dose 1 mg/kg; settings: 120 h; procedure, shortened: as §2
[27] = tested on: Mus musculus; experiment: In vivo antitumor activity against murine pancreatic adenocarcinoma and measured as number of deaths on a schedule of 3,5 days and at a total dose of 1.6 mg/kg; type: ADME, organism-based; set-up: dose 1.6 mg/kg; settings: 120 h; procedure, shortened: as §2
[28] = tested on: Mus musculus; experiment: Ratio of the median tumor weight in the treatment group over the median tumor weight in the control group on a schedule of 3,5 days and at a total dose of 1.6 mg/kg; type: functional; procedure, shortened: as §1
[29] = tested on: Mus musculus; experiment: Ratio of the median tumor weight in the treatment group over the median tumor weight in the control group on a schedule of 3,5 days and at a total dose of 1 mg/kg; type: functional; procedure, shortened: as §1
[30] = tested on: Mus musculus; experiment: Ratio of the median tumor weight in the treatment group over the median tumor weight in the control group on a schedule of 3 days and at a total dose of 2 mg/kg; type: functional; procedure, shortened: as §1
[31] = tested on: Mus musculus; experiment: In vivo antitumor activity against murine pancreatic adenocarcinoma and measured as % weight loss on a schedule of 3,5 days and at a total dose of 1 mg/kg; type: functional; procedure, shortened: as §2
[32] = tested on: Mus musculus; experiment: In vivo antitumor activity against murine pancreatic adenocarcinoma and measured as number of deaths on a schedule of 3 days and at a total dose of 2 mg/kg; type: ADME, organism-based; set-up: dose 2 mg/kg; settings: 72 h; procedure, shortened: as §2
[33] = tested on: Mus musculus; experiment: In vivo antitumor activity against murine pancreatic adenocarcinoma and measured as % weight loss on a schedule of 3 days and at a total dose of 2 mg/kg; type: functional; procedure, shortened: as §2
[34] = tested on: Mus musculus; experiment: In vivo antitumor activity against murine pancreatic adenocarcinoma and measured as % weight loss on a schedule of 3,5 days and at a total dose of 1.6 mg/kg; type: functional; procedure, shortened: as §2
[35] = tested on: Mus musculus; experiment: In vivo antitumor activity against murine pancreatic adenocarcinoma and measured as % weight loss on a schedule of 3-9 days and at a total dose of 42 mg/kg; type: functional; procedure, shortened: as §2
[36] = tested on: Mus musculus; experiment: Ratio of the median tumor weight in the treatment group over the median tumor weight in the control group on a schedule of 3-10 days and at a total dose of 32 mg/kg; type: functional; procedure, shortened: as §1
[37] = tested on: Mus musculus; experiment: In vivo antitumor activity against murine pancreatic adenocarcinoma and measured as % weight loss on a schedule of 3-10 days and at a total dose of 32 mg/kg; type: functional; procedure, shortened: as §2
[38] = tested on: Mus musculus; experiment: Ratio of the median tumor weight in the treatment group over the median tumor weight in the control group on a schedule of 3-9 days and at a total dose of 42 mg/kg; type: functional; procedure, shortened: as §1
[39] = tested on: Mus musculus; experiment: In vivo antitumor activity against murine pancreatic adenocarcinoma and measured as number of deaths on a schedule of 3-10 days and at a total dose of 32 mg/kg; type: ADME, organism-based; set-up: dose 32 mg/kg; procedure, shortened: as §2
[40] = tested on: Mus musculus; experiment: In vivo antitumor activity against murine pancreatic adenocarcinoma and measured as number of deaths on a schedule of 3-9 days and at a total dose of 42 mg/kg; type: ADME, organism-based; set-up: dose 42 mg/kg; procedure, shortened: as §2

COc1ccc(C[C@H]2NC(=O)/C=C/C[C@@H]([C@H](C)[C@@H](O)[C@@H](Cl)c3cccc(C)c3)OC(=O)[C@H](CC(C)C)OC(=O)C(C)(C)CNC2=O)cc1Cl
T/C [1]: 46%
Death [2]: 0
Weight loss [3]: 12%
Death [4]: 0
IC50 [5]: 0.3 nM
T/C [6]: 0%
Weight loss [7]: 7%

COc1ccc(C[C@H]2NC(=O)/C=C/C[C@@H]([C@H](C)[C@@H](O)[C@@H](Cl)c3ccccc3)OC(=O)[C@H](CC(C)C)OC(=O)C(C)(C)CNC2=O)cc1Cl
T/C [8]: 0%
Weight loss [9]: -5%
T/C [10]: 0%
Death [11]: 0
T/C [12]: 0%
Weight loss [13]: -6%
Death [14]: 0
Death [15]: 0
Weight loss [16]: -5%

COc1ccc(C[C@H]2NC(=O)/C=C/C[C@@H]([C@H](C)[C@@H](O)[C@@H](Cl)c3ccc(COC(=O)CN)cc3)OC(=O)[C@H](CC(C)C)OC(=O)C(C)(C)CNC2=O)cc1Cl.Cl
T/C [17]: 0%
Death [18]: 0
Weight loss [19]: -2%
T/C [20]: 0%
Weight loss [21]: -4%
T/C [22]: 0%
Weight loss [23]: -20%
Death [24]: 0
IC50 [5]: 0.013 nM
Death [25]: 3

COc1ccc(C[C@H]2NC(=O)/C=C/C[C@@H]([C@H](C)[C@@H](O)[C@@H](Cl)c3ccc(CN4CCNCC4)cc3)OC(=O)[C@H](CC(C)C)OC(=O)C(C)(C)CNC2=O)cc1Cl.Cl.Cl
Death [26]: 0
Death [27]: 0
T/C [28]: 0%
T/C [29]: 33%
T/C [30]: 8%
Weight loss [31]: -3%
Death [32]: 2
Weight loss [33]: -26%
IC50 [5]: 0.021 nM
Weight loss [34]: -16%

COc1ccc(C[C@H]2NC(=O)/C=C/C[C@@H]([C@H](C)[C@H]3O[C@@H]3c3ccccc3)OC(=O)[C@H](CC(C)C)OC(=O)C(C)(C)CNC2=O)cc1Cl [CRYPTOPHYCIN 52]
Weight loss [35]: -9.6%
T/C [36]: 3%
Weight loss [37]: 1.6%
T/C [38]: 1%
Death [39]: 0
Death [40]: 3
IC50 [5]: 0.022 nM
